Consider 33 molecules from ChEMBL document CHEMBL1121674, “Gastric antisecretory agents. 2. Antisecretory activity of 9-[(aminoalkyl)thio]-9H-xanthenes and 5-[(aminoalkyl)thio]-5H-[1]benzopyrano[2,3-b]pyridines” (1981).

For assay [1], the system named is Canis familiaris. The experiment in a line: Percent reduction of histamine stimulated gastric acid secretion in adult mongrel dog after intravenous administration at 5 mg/kg. It counts as functional, Canis lupus familiaris, Stomach. In outline: (§1)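 Heidenhain-pouch mongrel dogs given histamine infusion at 0.4 (μg/kg)/min. Compound given iv 1 h after infusion start. 30-min collections, volume recorded and aliquot titrated for acid. AO = volume × acid concentration, summed for 3 h post-dose and divided by 3-h control AO from the same dog. % inhibition = 100 − percent of control. Usually one dog per compound.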

In assay [2] the test system is Canis familiaris. The experiment in a line: Percent reduction of histamine stimulated gastric acid secretion in adult mongrel dog after peroral administration of compound at 8 mg/kg. It counts as functional, Canis lupus familiaris, Stomach. The settings on record: route oral. In outline:
(§2)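 Heidenhain-pouch mongrel dogs given histamine infusion at 0.4 (μg/kg)/min. Compound given orally by gavage 1 h after infusion start. 30-min secretions collected and titrated for acid. AO = volume × acid concentration, summed over 3 h after dosing and expressed against 3-h control AO in the same dog. % inhibition = 100 − percent of control. Usually a single dog.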

Assay [3] deals with Rattus norvegicus. The experiment in a line: Percent reduction of gastric acid secretion in pylorus ligated rat after intraperitoneal administration at 40 mg/kg. It counts as functional, Stomach. The gist of the method: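 Male Charles River CD outbred albino rats, 150-200 g, pylorus ligated; compound dissolved in 2.5% Tween 80 and given ip (0.5 mL/200 g) at ligation. Stomachs removed after 4 h. Gastric content volume recorded, acid titrated with 0.1 N NaOH to pH 7.0, AO in mequiv/4 h. Six rats per compound, eight controls; % inhibition = 100 − 100×(mean test AO/mean control AO); Student's t test.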

Assay [4] deals with Canis familiaris. The experiment in a line: Percent reduction of histamine stimulated gastric acid secretion in adult mongrel dog after peroral administration of compound at 8 mg/kg; Animal vomited upon compound administration. The settings on record: Canis lupus familiaris, Stomach. Further details: dose 8 mg/kg. It counts as functional, organism-based. In outline:
as §2

For assay [5], the system named is Canis familiaris. The experiment in a line: Percent reduction of histamine stimulated gastric acid secretion in adult mongrel dog after intravenous administration of compound at 5 mg/kg; stimulated gastric acid secretion. The settings on record: Canis lupus familiaris, Stomach. Further details: dose 5 mg/kg. It counts as functional, organism-based. In outline:
as §1

Where only a bound is given, the exact number is not on record here.

Consider `COc1ccc2c(c1)Oc1ccccc1C2SCCN1CCOCC1.Cl` (stereo not drawn), for which the Reduction in assay [1] is on record as 77%; in assay [2], <30%; in assay [3] it was 44%.

Regarding `Cl.Clc1ccc2c(c1)Oc1ccccc1C2SCCN1CCOCC1` (stereo not drawn), the Reduction in assay [1] amounted to 39%; in assay [3], 70%.

Regarding `Cc1ccc2c(c1)C(SCCCN)c1ccccc1O2.Cl` (stereo not drawn), the Reduction in assay [1] is on record as 80%; in assay [2], <50%; in assay [3], 100%.

As for `CN(C)CCSC1c2ccccc2Oc2ccccc21.Cl`, the results for the Reduction in assay [1] and in assay [3] were <30% and 65%, respectively.

On to `Cl.NCCCSC1c2ccccc2Oc2cc(Cl)ccc21` (stereo not drawn), for which the Reduction in assay [1] is given as <30%; in assay [3] it was 79%.

On to `COc1ccc2c(c1)C(SCCN(C)C)c1ccccc1O2.Cl` (stereo not drawn), for which the Reduction in assay [1] is given as <30%; in assay [3] it was 63%.

Take `Cl.NCCSC1c2ccccc2Oc2ccccc21`: the Reduction in assay [1] is <30%; in assay [3], 35%.

In the case of `Cl.NCCCSC1c2ccccc2Oc2c(Cl)cccc21` (stereo not drawn), the Reduction was 33% in assay [1] and 99% in assay [3].

On to `Cl.c1ccc2c(c1)Oc1ccccc1C2SCCN1CCCCC1`, for which the values for the Reduction in assay [1] and in assay [3] were <30% and 98%, respectively.

With `Cl.NCCCSC1c2ccccc2Oc2ccccc21`, the Reduction in assay [1] is given as 68%; in assay [4], “Animal vomited upon compound administration”; in assay [3], 44%.

Turning to `COc1ccc2c(c1)C(SCCN1CCCCC1)c1ccccc1O2.Cl` (stereo not drawn), the Reduction in assay [1] is recorded as <30%; in assay [3], 73%.

As for `Cl.c1ccc2c(c1)Oc1ncccc1C2SCCN1CCCCC1` (stereo not drawn), the Reduction was 63% in assay [1], <30% in assay [2] and 61% in assay [3].

With `Cl.NCCSC1c2ccccc2Oc2ncccc21` (stereo not drawn), the Reduction in assay [1] and in assay [3] was <30% each time.

With `COc1ccc2c(c1)C(SCCN1CCOCC1)c1ccccc1O2.Cl` (stereo not drawn), the Reduction result in assay [5] was “stimulated gastric acid secretion”; in assay [3], 94%.

With `Cl.NCCSC1c2ccccc2Oc2ccc(Cl)cc21` (stereo not drawn), the Reduction in assay [1] is given as <30%; in assay [3], 74%.

For `Cl.c1ccc2c(c1)Oc1ccccc1C2SCCCN1CCCCC1`, the Reduction in assay [1] came to 30%; in assay [3], 88%.

Take `Cl.c1ccc2c(c1)Oc1ccccc1C2SCCN1CCOCC1`: the Reduction in assay [1] is listed as 56%; in assay [2] it was <30%; in assay [3], 93%.

Regarding `Cl.c1ccc2c(c1)Oc1ccccc1C2SCCCN1CCOCC1`, the Reduction in assay [1] is 47%; in assay [3], 98%.

As to `Cc1cccc2c1Oc1ccccc1C2SCCN1CCOCC1.Cl` (stereo not drawn), the Reduction in assay [1] is <30%; in assay [3] it was 71%.

In assay [3], `Cl.c1ccc2c(c1)Oc1ncccc1C2SCCCN1CCOCC1` (stereo not drawn) had a Reduction of 62%.

`CN/C(=N\CCSCc1nc[nH]c1C)NC#N` [CIMETIDINE]: the Reduction in assay [1] stood at 84%; in assay [2], 86%; in assay [3], 74%.

On to `Cc1cccc2c1Oc1ccccc1C2SCCCN.Cl` (stereo not drawn), for which the Reduction is 87% in assay [1], “Animal vomited upon compound administration” in assay [4] and 71% in assay [3].

On to `Cl.NCCCSC1c2ccccc2Oc2ccc(Cl)cc21` (stereo not drawn), for which the Reduction in assay [1] worked out at 39%; in assay [3], 89%.

Consider `Cl.Clc1cccc2c1Oc1ccccc1C2SCCN1CCCCC1` (stereo not drawn), for which the Reduction was 44% in assay [1] and 87% in assay [3].

For `Cl.Clc1ccc2c(c1)Oc1ccccc1C2SCCN1CCCCC1` (stereo not drawn), the Reduction was <30% in assay [1] and 80% in assay [3].

`Cc1ccc2c(c1)C(SCCN1CCOCC1)c1ccccc1O2.Cl` (stereo not drawn): the Reduction in assay [1] is 50%; in assay [3], 93%.

Consider `Cc1cccc2c1Oc1ccccc1C2SCCN1CCCCC1.Cl` (stereo not drawn), for which the results for the Reduction in assay [1] and in assay [3] were <30% and 85%, respectively.

Turning to `Cl.c1ccc2c(c1)Oc1ncccc1C2SCCN1CCOCC1` (stereo not drawn), the Reduction in assay [1] turned out to be 66%; in assay [3], 64%.

On to `CN(C)CCSC1c2ccccc2Oc2ccc(Cl)cc21.Cl` (stereo not drawn), for which the Reduction is on record as <30% in assay [1] and 55% in assay [3].

For the molecule `COc1ccc2c(c1)Oc1ccccc1C2SCCN1CCCCC1.Cl` (stereo not drawn), the values for the Reduction in assay [1], in assay [2] and in assay [3] were <58%, <30% and 47%, respectively.

`Cl.Clc1cccc2c1Oc1ccccc1C2SCCN1CCOCC1` (stereo not drawn): the Reduction is on record as 42% in assay [1] and 86% in assay [3].

Consider `CN(C)CCSC1c2ccccc2Oc2ncccc21.Cl` (stereo not drawn), for which the Reduction in assay [1] is recorded as <30%; in assay [3] it was 79%.

For the molecule `Cc1ccc2c(c1)C(SCCN1CCCCC1)c1ccccc1O2.Cl` (stereo not drawn), the figures for the Reduction in assay [1] and in assay [3] were <30% and 88%, respectively.
